The nature of experiment [1]: Induction of microtubule depolymerization in rat A10 cells assessed as cellular microtubule loss incubated for 18 hrs by indirect immunofluorescence assay. Format: cell-based. Particulars: A10, 18 h. In outline:
(§1)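 Cellular microtubule loss was scored. EC50 was defined as the concentration causing 50% loss of cellular microtubules.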

The test system of another experiment is MDA-MB-435. The experiment is described as follows: Antiproliferative activity against human MDA-MB-435 cells by SRB assay. Format: functional, cell-based. In a few lines:
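Proliferation of MDA-MB-435 melanoma cells was read by sulforhodamine B (SRB) assay. IC50 was taken as the concentration causing 50% inhibition of proliferation.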

A short description of experiment [2]: Ratio of EC50 for induction of microtubule depolymerization in rat A10 cells to IC50 for antiproliferative activity against human MDA-MB-435 cells.
A short description of experiment [3]: Inhibition of bovine brain tubulin assembly. On the set-up: species or system Bos taurus.
Another experiment is filed under the species Bos taurus. The experiment is described as follows: Inhibition of [3H]colchicine binding to bovine brain tubulin at 5 uM.
The subject of a further experiment is SK-OV-3. Briefly: Antiproliferative activity against human SKOV3 cells by SRB assay. It is filed as functional, cell-based. In outline:
(§2)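 Antiproliferative IC50s were measured by SRB assay in isogenic cell-line pairs. For Pgp-mediated resistance, the pair was parental SK-OV-3 ovarian cancer cells and Pgp-expressing SK-OV-3 MDR-1-M6/6 cells. For βIII-tubulin-mediated resistance, the pair was parental HeLa cells and βIII-tubulin-expressing HeLa cells.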

A short description of experiment [4]: Antiproliferative activity against human SKOV3-MDR1-M6/6 cells by SRB assay. Format: functional, cell-based. In outline:
as §2

Experiment [5] can be described thus: Resistance index, ratio of IC50 for antiproliferative activity against human SKOV3-MDR1-M6/6 cells to IC50 for antiproliferative activity against human SKOV3 cells. It is filed as functional. In a few lines:
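Relative resistance (Rr) was calculated as the SRB IC50 in Pgp-expressing SK-OV-3 MDR-1-M6/6 cells divided by the SRB IC50 in parental SK-OV-3 cells.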

Experiment [6] relates to HeLa. Briefly: Antiproliferative activity against human HeLa cells by SRB assay. It is filed as functional, cell-based. In a few lines: as §2
The subject of experiment [7] is HeLa. Briefly: Antiproliferative activity against human HeLa cells expressing beta3-tubulin by SRB assay. It is filed as functional, cell-based. In outline:
as §2

The test system of experiment [8] is HeLa. Briefly: Resistance index, ratio of IC50 for antiproliferative activity against human HeLa cells expressing beta3-tubulin cells to IC50 for antiproliferative activity against human HeLa cells. Format: functional. In outline:
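Relative resistance (Rr) was calculated as the SRB IC50 in βIII-tubulin-expressing HeLa cells divided by the SRB IC50 in parental HeLa cells.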

The species named for another experiment is Rattus norvegicus. The experiment is described as follows: Induction of microtubule depolymerization in rat A10 cells assessed as cellular microtubule loss up to 40 uM incubated for 18 hrs by indirect immunofluorescence assay. It is filed as cell-based. In a few lines: as §1

pEC50, pIC50: −log10 of the molar value. Calls of active or inactive are those of the source.

Regarding `COc1ccc(N(C)c2nc(N)nc3[nH]c4cccc(C)c4c23)cc1`, the pEC50 in experiment [1] is 5.85. In addition, the pIC50 in the experiment with MDA-MB-435 was 6.66. Besides, the Ratio in [2] worked out at 6.5.
As for `CSc1ccc(N(C)c2nc(N)nc3[nH]c4ccccc4c23)cc1`, the negative logarithm of the EC50 (pEC50) in experiment [1] is 5.96. Moreover, the pIC50 with MDA-MB-435 was 7.05; in experiment [3] it was 5.64; in the experiment on SK-OV-3, 6.81; in experiment [4] it was 6.80; with HeLa [6] it was 6.93; in the experiment with HeLa [7] it was 7.11. Also, the inhibition in the experiment filed under Bos taurus is 67%. Further, the “Ratio IC50” value amounted to 1 in [5] and 0.7 in the experiment on HeLa [8]. Also, the Ratio in [2] was determined as 12.
As to `COc1ccc2c(c1)CCCN2c1nc(N)nc2[nH]c3ccccc3c12`, the pEC50 in experiment [1] is 6.82. The pIC50 in the experiment with MDA-MB-435 was 7.26; in [3], 5.66; with SK-OV-3 it was 7.08; in experiment [4], 6.87; with HeLa [6], 7.14; in the experiment on HeLa [7], 7.06. This compound also gave an inhibition in the experiment listed under Bos taurus of 71%. The “Ratio IC50” value turned out to be 1.6 in [5] and 1.2 with HeLa [8]. The Ratio in experiment [2] came out at 2.8.
On to `COc1ccc(N(C)c2nc(C)nc3[nH]c4ccccc4c23)cc1`, for which the negative-log EC50 (pEC50) in experiment [1] is 6.89. The pIC50 in the experiment with MDA-MB-435 is 7.47; in experiment [3], 5.92; in the experiment with SK-OV-3 it was 7.22; in experiment [4], 7.11; in the experiment with HeLa [6], 7.30; in the experiment with HeLa [7], 7.50. In the experiment listed under Bos taurus, this compound had an inhibition of 67%. Moreover, the “Ratio IC50” value was found to be 1.3 in [5] and 0.6 in the experiment with HeLa [8]. Further, the Ratio in [2] was determined as 3.8.
In the case of `COc1ccc(N(C)c2ncnc3[nH]c4ccccc4c23)cc1`, the negative-log EC50 (pEC50) in [1] was 5.92. Besides, the pIC50 was 6.89 with MDA-MB-435; 5.64 in [3]; 6.76 with SK-OV-3; 6.65 in experiment [4]; 6.85 in the experiment on HeLa [6]; 7.00 with HeLa [7]. In the experiment listed under Bos taurus, the inhibition was 62%. Also, the results for the “Ratio IC50” value (in experiment [5]; in the experiment on HeLa [8]) were 1.4 and 0.8, respectively. Moreover, the Ratio in experiment [2] is 9.2.
On to `COc1ccc2c(c1)CCCN2c1nc(N)nc2[nH]c3cccc(Cl)c3c12`, for which the pEC50 in [1] is 5.43. For the same compound, the pIC50 with MDA-MB-435 was 6.57. For the same compound, in experiment [2], the Ratio is 15.
In the experiment on MDA-MB-435, `COc1ccc(N(C)c2nc(N)nc3[nH]c4cccc(Cl)c4c23)cc1` had a pIC50 of 5.41. The result in the experiment filed under Rattus norvegicus was inactive.

The values above are taken from ChEMBL document CHEMBL4033743, “Design, synthesis, and structure-activity relationships of pyrimido[4,5-b]indole-4-amines as microtubule depolymerizing agents that are effective against multidrug resistant cells” (Bioorg Med Chem Lett, 2017).
